In ChEMBL document CHEMBL3098102, “1,2,3-Triazole-derived naphthalimides as a novel type of potential antimicrobial agents: synthesis, antimicrobial activity, interaction with calf thymus DNA and human serum albumin” (Bioorg Med Chem Lett, 2014):
Converted amounts (≈) assume the structure as drawn.

Experiments:
Assay type in all cases: functional
[1] = tested on: Saccharomyces cerevisiae; test: Antimicrobial activity against Saccharomyces cerevisiae by two-fold serial dilution method
Outline: (§1)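 MIC read by broth microdilution in microdilution plates.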

[2] = tested on: Aspergillus flavus; test: Antimicrobial activity against Aspergillus flavus after 24 hrs by two-fold serial dilution method; outline: as §1
[3] = tested on: Candida albicans; test: Antimicrobial activity against Candida albicans after 24 hrs by two-fold serial dilution method; outline: as §1
[4] = tested on: Shigella dysenteriae; test: Antimicrobial activity against Shigella dysenteriae after 24 hrs by two-fold serial dilution method
[5] = tested on: Pseudomonas aeruginosa; test: Antimicrobial activity against Pseudomonas aeruginosa after 24 hrs by two-fold serial dilution method; outline: as §1
[6] = tested on: Escherichia coli; test: Antimicrobial activity against Escherichia coli DH52 after 24 hrs by two-fold serial dilution method; conditions: DH52, 24 h
[7] = Antimicrobial activity against Bacillus proteus after 24 hrs by two-fold serial dilution method; outline: as §1
[8] = tested on: Micrococcus luteus; test: Antimicrobial activity against Micrococcus luteus ATCC 4698 after 24 hrs by two-fold serial dilution method; conditions: ATCC 4698, 24 h
[9] = tested on: Bacillus subtilis; test: Antimicrobial activity against Bacillus subtilis after 24 hrs by two-fold serial dilution method; outline: as §1
[10] = tested on: Staphylococcus aureus; test: Antimicrobial activity against methicillin-resistant Staphylococcus aureus N315 after 24 hrs by two-fold serial dilution method; conditions: N315, 24 h
[11] = tested on: Staphylococcus aureus; test: Antimicrobial activity against Staphylococcus aureus ATCC 25923 after 24 hrs by two-fold serial dilution method; conditions: ATCC 25923, 24 h
[12] = tested on: Escherichia coli; test: Ratio of chloromycin MIC to compound MIC for Escherichia coli DH52 after 24 hrs by two-fold serial dilution method

Row | SMILES | MIC [1] | MIC [2] | MIC [3] | MIC [4] | MIC [5] | MIC [6] | MIC [7] | MIC [8] | MIC [9] | MIC [10] | MIC [11] | Ratio [12]
1 | OC(Cn1cncn1)(Cn1cncn1)c1ccc(F)cc1F [FLUCONAZOLE] | 4 µg/mL (≈ 13.1 µM) | 256 µg/mL (≈ 836 µM) | 2 µg/mL (≈ 6.53 µM) |  |  |  |  |  |  |  |  | 
2 | Cl.Cl.O=C1c2cccc3c(Br)ccc(c23)C(=O)N1N(Cc1cn(Cc2ccc(F)cc2)nn1)Cc1cn(Cc2ccc(F)cc2)nn1 | > 512 µg/mL | 512 µg/mL | > 512 µg/mL | > 512 µg/mL | > 512 µg/mL | 32 µg/mL | 512 µg/mL | 512 µg/mL | > 512 µg/mL | > 512 µg/mL | > 512 µg/mL | 
3 | O=C(N[C@H](CO)[C@H](O)c1ccc([N+](=O)[O-])cc1)C(Cl)Cl [CHLORAMPHENICOL] |  |  |  | 32 µg/mL (≈ 99 µM) | 4 µg/mL (≈ 12.4 µM) |  | 32 µg/mL (≈ 99 µM) |  | 32 µg/mL (≈ 99 µM) |  |  | 
4 | CCCCCCn1cc(CN(Cc2cn(CCCCCC)nn2)N2C(=O)c3cccc4c(Br)ccc(c34)C2=O)nn1.Cl.Cl | > 512 µg/mL | 32 µg/mL | > 512 µg/mL | > 512 µg/mL | 512 µg/mL | 512 µg/mL | > 512 µg/mL | 512 µg/mL | > 512 µg/mL | > 512 µg/mL | > 512 µg/mL | 
5 | O=C1c2cccc3c(Br)ccc(c23)C(=O)N1N(Cc1cn(Cc2ccc(F)cc2)nn1)Cc1cn(Cc2ccc(F)cc2)nn1 | > 512 µg/mL | > 512 µg/mL | > 512 µg/mL | > 512 µg/mL | > 512 µg/mL | 32 µg/mL (≈ 47.8 µM) | > 512 µg/mL | 512 µg/mL (≈ 765 µM) | > 512 µg/mL | > 512 µg/mL | > 512 µg/mL | 
6 | CCn1cc(C(=O)O)c(=O)c2cc(F)c(N3CCNCC3)cc21 [NORFLOXACIN] |  |  |  | 2 µg/mL (≈ 6.26 µM) | 1 µg/mL (≈ 3.13 µM) | 2 µg/mL (≈ 6.26 µM) | 2 µg/mL (≈ 6.26 µM) | 1 µg/mL (≈ 3.13 µM) | 2 µg/mL (≈ 6.26 µM) | 1 µg/mL (≈ 3.13 µM) | 4 µg/mL (≈ 12.5 µM) | 
7 | O=C1c2cccc3c(Br)ccc(c23)C(=O)N1N(Cc1cn(Cc2ccccc2Cl)nn1)Cc1cn(Cc2ccccc2Cl)nn1 | > 512 µg/mL | > 512 µg/mL | 64 µg/mL (≈ 91.1 µM) | > 512 µg/mL | > 512 µg/mL | 4 µg/mL (≈ 5.69 µM) | > 512 µg/mL | 128 µg/mL (≈ 182 µM) | > 512 µg/mL | 512 µg/mL (≈ 729 µM) | > 512 µg/mL | 2
8 | O=C1c2cccc3c(Br)ccc(c23)C(=O)N1N(Cc1cn(Cc2cccc(Cl)c2)nn1)Cc1cn(Cc2cccc(Cl)c2)nn1 | 64 µg/mL (≈ 91.1 µM) | > 512 µg/mL | 64 µg/mL (≈ 91.1 µM) | > 512 µg/mL | 64 µg/mL (≈ 91.1 µM) | 2 µg/mL (≈ 2.85 µM) | > 512 µg/mL | > 512 µg/mL | 256 µg/mL (≈ 364 µM) | > 512 µg/mL | 256 µg/mL (≈ 364 µM) | 2
9 | O=C1c2cccc3c(Br)ccc(c23)C(=O)N1N(Cc1cn(Cc2ccc(Cl)cc2)nn1)Cc1cn(Cc2ccc(Cl)cc2)nn1 | > 512 µg/mL | > 512 µg/mL | > 512 µg/mL | 256 µg/mL (≈ 364 µM) | 512 µg/mL (≈ 729 µM) | 2 µg/mL (≈ 2.85 µM) | > 512 µg/mL | 64 µg/mL (≈ 91.1 µM) | 256 µg/mL (≈ 364 µM) | > 512 µg/mL | > 512 µg/mL | 2
10 | CCCCCCn1cc(CN(Cc2cn(CCCCCC)nn2)N2C(=O)c3cccc4c(Br)ccc(c34)C2=O)nn1 | > 512 µg/mL | 64 µg/mL (≈ 103 µM) | > 512 µg/mL | > 512 µg/mL | 512 µg/mL (≈ 824 µM) | 512 µg/mL (≈ 824 µM) | > 512 µg/mL | > 512 µg/mL | > 512 µg/mL | > 512 µg/mL | > 512 µg/mL | 
11 | CCCCn1cc(CN(Cc2cn(CCCC)nn2)N2C(=O)c3cccc4c(Br)ccc(c34)C2=O)nn1.Cl.Cl | > 512 µg/mL | 64 µg/mL | > 512 µg/mL | > 512 µg/mL | > 512 µg/mL | > 512 µg/mL | > 512 µg/mL | > 512 µg/mL | 512 µg/mL | > 512 µg/mL | > 512 µg/mL | 
12 | Cl.Cl.O=C1c2cccc3c(Br)ccc(c23)C(=O)N1N(Cc1cn(Cc2ccccc2F)nn1)Cc1cn(Cc2ccccc2F)nn1 | > 512 µg/mL | 64 µg/mL | > 512 µg/mL | > 512 µg/mL | > 512 µg/mL | 16 µg/mL | > 512 µg/mL | 256 µg/mL | > 512 µg/mL | > 512 µg/mL | > 512 µg/mL | 
13 | Cl.Cl.O=C1c2cccc3c(Br)ccc(c23)C(=O)N1N(Cc1cn(Cc2cccc(F)c2)nn1)Cc1cn(Cc2cccc(F)c2)nn1 | > 512 µg/mL | 32 µg/mL | > 512 µg/mL | > 512 µg/mL | > 512 µg/mL | 16 µg/mL | > 512 µg/mL | 256 µg/mL | > 512 µg/mL | > 512 µg/mL | > 512 µg/mL | 
